In ChEMBL document CHEMBL2010780, “Pyridine Carboxamides: Potent Palm Site Inhibitors of HCV NS5B Polymerase” (ACS Med Chem Lett, 2010):
pEC50, pIC50: −log10 of the molar value.

Experiments:
[1] = Inhibition of Hepatitis C virus genotype 1b Con1 NS5B Cdelta21 polymerase assessed as incorporation of [33P]-CTP into heteropolymer RNA template after 2 hrs; set-up: species or system Hepacivirus hominis; details: Con1, 2 h
In short: (§1)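 Each value is the mean of duplicate experiments run on two separate weighings of compound.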

Hepatitis C virus = assay: Antiviral activity against Hepatitis C virus genotype 1b Con1 infected in human HuH7 cells assessed as inhibition of viral RNA replication after 3 by real time PCR analysis; format: functional, organism-based, Hepacivirus hominis, Huh-7; details: for pEC50: Hepatitis C virus, Con1, Huh-7, read-out: EC50; for EC50: huh-7; in short: as §1
[2] = Cytotoxicity against human HuH7 cells after 3 days by MTS assay; format: cell-based, Huh-7; in short: as §1

Cc1oncc1C(=O)Nc1ccc(C(C)C)cc1N1CCN(c2cnccn2)CC1
pIC50 [1]: 4.89

Cc1nc(Br)sc1C(=O)Nc1ccc(C(C)C)cc1N1CCN(c2cnccn2)CC1
pIC50 [1]: 5.52 | pEC50 (Hepatitis C virus): < 5.00 | CC50 at 72 h [2]: > 10 µM

Cc1nc(N(C)C)sc1C(=O)Nc1ccc(C(C)C)cc1N1CCN(c2cnccn2)CC1
pIC50 [1]: 5.00 | pEC50 (Hepatitis C virus): 5.16 | CC50 at 72 h [2]: > 10 µM

O=C(Nc1ccc(C2CC2)cc1N1CCN(c2cnccn2)CC1)c1cccnc1
pIC50 [1]: 4.92

Cc1n[nH]cc1C(=O)Nc1ccc(C(C)C)cc1N1CCN(c2cnccn2)CC1
pIC50 [1]: < 3.70

CC(C)c1ccc(NC(=O)c2ccc(C(F)(F)F)nc2)c(N2CCN(c3cnccn3)CC2)c1
pIC50 [1]: < 4.70

CC(C)c1ccc(NC(=O)c2cnccc2C(F)(F)F)c(N2CCN(c3cnccn3)CC2)c1
pIC50 [1]: < 4.70

Cc1ncsc1C(=O)Nc1ccc(C(C)C)cc1N1CCN(c2cnccn2)CC1
pIC50 [1]: 6.24 | EC50 (Hepatitis C virus): ND(toxic) | CC50 at 72 h [2]: 25 µM

CCOC(=O)c1ccc(NC(=O)c2cccnc2)c(N2CCN(c3cnccn3)CC2)c1
pIC50 [1]: < 5.30

CC(C)c1ccc(NC(=O)c2cccnc2)c(N2CCN(c3ncccn3)CC2)c1
pIC50 [1]: 5.64 | EC50 (Hepatitis C virus): ND(toxic) | CC50 at 72 h [2]: 37 µM

Cc1ccc(C(=O)Nc2ccc(C(C)C)cc2N2CCN(c3cnccn3)CC2)cn1
pIC50 [1]: 4.85 | EC50 (Hepatitis C virus): ND(toxic) | CC50 at 72 h [2]: 11 µM

CC(C)c1ccc(NC(=O)c2cnc3[nH]ccc3c2)c(N2CCN(c3cnccn3)CC2)c1
pIC50 [1]: < 4.70

CC(C)c1ccc(NC(=O)c2cccnc2)c(N2CCN(C(=O)OC(C)(C)C)CC2)c1
pIC50 [1]: < 3.70

CC(C)c1ccc(NC(=O)c2cccnc2)c(N2CCN(C(=O)CN(C)C)CC2)c1
pIC50 [1]: < 3.70

CC(C)c1ccc(NC(=O)c2cccnc2N)c(N2CCN(c3cnccn3)CC2)c1
pIC50 [1]: 6.00 | EC50 (Hepatitis C virus): ND(toxic) | CC50 at 72 h [2]: 30 µM

COc1ncccc1C(=O)Nc1ccc(C(C)C)cc1N1CCN(c2cnccn2)CC1
pIC50 [1]: < 4.70

CC(C)c1ccc(NC(=O)c2cncnc2)c(N2CCN(c3cnccn3)CC2)c1
pIC50 [1]: < 4.70

CC(C)c1ccc(NC(=O)c2ccnc(NC(=O)C(C)(C)C)c2)c(N2CCN(c3cnccn3)CC2)c1
pIC50 [1]: < 4.70

Cc1cnc(C(=O)Nc2ccc(C(C)C)cc2N2CCN(c3cnccn3)CC2)cn1
pIC50 [1]: < 4.70

Cc1nccc(N2CCN(c3cc(C(C)C)ccc3NC(=O)c3cccnc3)CC2)n1
pIC50 [1]: 6.80 | EC50 (Hepatitis C virus): ND(toxic) | CC50 at 72 h [2]: 25 µM

CC(C)c1ccc(NC(=O)c2cccnc2)c(N2CCN(c3ccccn3)CC2)c1
pIC50 [1]: 5.14 | pEC50 (Hepatitis C virus): < 4.30 | CC50 at 72 h [2]: > 50 µM

CC(C)c1ccc(NC(=O)C2CCOCC2)c(N2CCN(c3cnccn3)CC2)c1
pIC50 [1]: < 4.70

Cc1ncoc1C(=O)Nc1ccc(C(C)C)cc1N1CCN(c2cnccn2)CC1
pIC50 [1]: 4.85

CC(C)c1ccc(NC(=O)c2cccc(O)n2)c(N2CCN(c3cnccn3)CC2)c1
pIC50 [1]: 4.34 | EC50 (Hepatitis C virus): ND(toxic) | CC50 at 72 h [2]: 17 µM

CNCC(=O)N1CCN(c2cc(C(C)C)ccc2NC(=O)c2cccnc2)CC1
pIC50 [1]: < 3.70

Cc1cncc(N2CCN(c3cc(C(C)C)ccc3NC(=O)c3cccnc3)CC2)n1
pIC50 [1]: 6.30 | EC50 (Hepatitis C virus): ND(toxic) | CC50 at 72 h [2]: 23 µM

CC(C)c1ccc(NC(=O)c2cccnc2)c(N2CCN(C(=O)Nc3ccccc3)CC2)c1
pIC50 [1]: < 4.00

CC(C)c1ccc(NC(=O)c2cnc3ccccc3c2)c(N2CCN(c3cnccn3)CC2)c1
pIC50 [1]: 5.17 | pEC50 (Hepatitis C virus): 5.74 | CC50 at 72 h [2]: 6 µM

CSCc1nccc(N2CCN(c3cc(C(C)C)ccc3NC(=O)c3cccnc3C)CC2)n1
pIC50 [1]: 7.57 | pEC50 (Hepatitis C virus): 5.66 | CC50 at 72 h [2]: 19 µM

CC(C)c1ccc(NC(=O)C2CCCNC2)c(N2CCN(c3cnccn3)CC2)c1 (stereo unspecified)
pIC50 [1]: < 3.70

CC(C)c1ccc(NC(=O)c2cccnc2)c(N2CCN(c3cncc(C4CC4)n3)CC2)c1
pIC50 [1]: 6.00 | EC50 (Hepatitis C virus): ND(toxic) | CC50 at 72 h [2]: 1 µM

Cc1occc1C(=O)Nc1ccc(C(C)C)cc1N1CCN(c2cnccn2)CC1
pIC50 [1]: 4.82

CC(C)c1ccc(NC(=O)c2cccnc2)c(N2CCN(c3cncc(-c4ccccc4)n3)CC2)c1
pIC50 [1]: 4.77

Cc1c(F)cc(F)cc1C(=O)Nc1ccc(C(C)C)cc1N1CCN(c2cnccn2)CC1
pIC50 [1]: 6.27 | EC50 (Hepatitis C virus): ND(toxic) | CC50 at 72 h [2]: 20 µM

CC(C)c1ccc(NC(=O)c2cccnc2)c(N2CCN(c3nccs3)CC2)c1
pIC50 [1]: 5.60 | pEC50 (Hepatitis C virus): < 4.30 | CC50 at 72 h [2]: > 50 µM

Cc1ccnc(N2CCN(c3cc(C(C)C)ccc3NC(=O)c3cccnc3)CC2)n1
pIC50 [1]: 5.82 | EC50 (Hepatitis C virus): ND(toxic) | CC50 at 72 h [2]: 14 µM

CC(C)c1ccc(NC(=O)c2ccsc2)c(N2CCN(c3cnccn3)CC2)c1
pIC50 [1]: 5.15 | pEC50 (Hepatitis C virus): 5.19 | CC50 at 72 h [2]: 28 µM

CC(C)c1ccc(NC(=O)C2CCOC2)c(N2CCN(c3cnccn3)CC2)c1 (stereo unspecified)
pIC50 [1]: 4.70

Cc1csc(N2CCN(c3cc(C(C)C)ccc3NC(=O)c3cccnc3)CC2)n1
pIC50 [1]: 5.41 | pEC50 (Hepatitis C virus): 5.22 | CC50 at 72 h [2]: 27 µM

Cc1cnc(N2CCN(c3cc(C(C)C)ccc3NC(=O)c3cccnc3)CC2)s1
pIC50 [1]: 4.82

Cc1ncccc1C(=O)Nc1ccc(C(C)C)cc1N1CCN(c2ccncn2)CC1
pIC50 [1]: 7.00 | pEC50 (Hepatitis C virus): 5.96 | CC50 at 72 h [2]: 20 µM

CC(C)c1ccc(NC(=O)c2cccnc2C2CC2)c(N2CCN(c3cnccn3)CC2)c1
pIC50 [1]: 5.70 | EC50 (Hepatitis C virus): ND(toxic) | CC50 at 72 h [2]: 21 µM

CC(C)c1ccc(NC(=O)c2ccccn2)c(N2CCN(c3cnccn3)CC2)c1
pIC50 [1]: < 4.70

CC(C)c1ccc(NC(=O)c2cccnc2)c(N2CCN(c3ccncn3)CC2)c1
pIC50 [1]: 6.25 | EC50 (Hepatitis C virus): ND(toxic) | CC50 at 72 h [2]: 27 µM

C=C(C)c1ncccc1C(=O)Nc1ccc(C(C)C)cc1N1CCN(c2cnccn2)CC1
pIC50 [1]: < 3.70

CC(C)c1ccc(NC(=O)c2cccnc2)c(N2CCN(S(C)(=O)=O)CC2)c1
pIC50 [1]: < 3.70

CC(C)c1ccc(NC(=O)c2cccnc2-c2ccccc2)c(N2CCN(c3cnccn3)CC2)c1
pIC50 [1]: < 3.70 | EC50 (Hepatitis C virus): ND(toxic) | CC50 at 72 h [2]: 15 µM

CC(C)c1ccc(NC(=O)c2cccnc2O)c(N2CCN(c3cnccn3)CC2)c1
pIC50 [1]: < 3.70

CC(C)c1ccc(NC(=O)c2ccnnc2)c(N2CCN(c3cnccn3)CC2)c1
pIC50 [1]: < 4.70

Cc1c(F)cc(C(=O)Nc2ccc(C(C)C)cc2N2CCN(c3cnccn3)CC2)cc1F
pIC50 [1]: 5.25 | pEC50 (Hepatitis C virus): < 4.30 | CC50 at 72 h [2]: > 50 µM

O=C(Nc1ccc(Br)cc1N1CCN(c2cnccn2)CC1)c1cccnc1
pIC50 [1]: < 4.70

Cc1c(F)ccc(F)c1C(=O)Nc1ccc(C(C)C)cc1N1CCN(c2cnccn2)CC1
pIC50 [1]: 4.27 | EC50 (Hepatitis C virus): ND(toxic) | CC50 at 72 h [2]: 11 µM

CC(C)c1ccc(NC(=O)c2cccnc2F)c(N2CCN(c3cnccn3)CC2)c1
pIC50 [1]: 5.66 | EC50 (Hepatitis C virus): ND(toxic) | CC50 at 72 h [2]: 17 µM

CC(C)c1ccc(NC(=O)c2cccnc2)c(N2CCN(c3nsc(Cl)n3)CC2)c1
pIC50 [1]: 5.30 | pEC50 (Hepatitis C virus): < 5.00 | CC50 at 72 h [2]: > 10 µM

CC(C)c1ccc(NC(=O)c2cccnc2)c(N2CCN(c3cnccn3)CC2)c1
pIC50 [1]: 5.52 | pEC50 (Hepatitis C virus): 4.70 | CC50 at 72 h [2]: 54 µM

CC(C)c1ccc(NC(=O)c2cccnc2C(F)(F)F)c(N2CCN(c3cnccn3)CC2)c1
pIC50 [1]: 5.64 | EC50 (Hepatitis C virus): ND(toxic) | CC50 at 72 h [2]: 4.5 µM

Cc1nocc1C(=O)Nc1ccc(C(C)C)cc1N1CCN(c2cnccn2)CC1
pIC50 [1]: < 3.70

Cc1cncc(C(=O)Nc2ccc(C(C)C)cc2N2CCN(c3cnccn3)CC2)c1
pIC50 [1]: 5.64 | EC50 (Hepatitis C virus): ND(toxic) | CC50 at 72 h [2]: 13 µM
